Source: PubChem BioAssay
Hits are enriched below; roughly 2.5% of the tested compounds scored in any of these assays.
Vif inh: inhibitors of HIV Vif | HEK293T cells, Vif self-association by quenched fluorescence, imaging, 24 h | 0.35% of 340,000 active | inhibition, % at 7.49 µM; in the data active = inhibition above about 50%, passing the limit was not always enough
SMARCA2 activ: increases SMARCA2 function in MMTV reporter cells; MG213 cells, MMTV-luciferase reporter, dexamethasone, overnight; activation, % at 9.1 µM; 1% of 370,000 active; AID 652017; in the data active = activation above about 7.8%
SR-BI DiI-HDL act: enhances SR-BI lipid uptake from DiI-HDL; CHO ldlA[mSR-BI] cells, DiI-HDL uptake fluorescence, 3 h; 100 = double the neutral-control signal; activation, % at 12.5 µM; 0.096% of 320,000 active;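 active = mean replicate activation of at least 60% and every replicate at or above 60%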
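Material: SR-BI-overexpressing, LDLR-lacking CHO cells; schedule: compound exposure 3 h, 37 °C; reagent: DiI-labelled HDL at 10 µg/mL final; technique: bottom-read fluorescence, 550/595 nm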
TAG inh: reduces triacylglycerol accumulation in H9c2 cells. inhibition, % at 12.5 µM. 0.66% of 230,000 active. Nile Red lipid (TAG) fluorescence; cells loaded with 200 µM oleic acid;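 active = pattern-corrected inhibition of lipid staining of at least 50% with the nuclear-stain viability signal not falling by more than 50%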
SR-BI DiI inh: blocks mouse SR-BI lipid uptake from DiI-HDL. inhibition, % at 12.5 µM. Q61009. AID 488896. 0.96% of 320,000 active. ldlA[mSR-BI] CHO cells, DiI-HDL uptake fluorescence, 3 h;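 active = mean replicate inhibition of at least 70% and a set share of replicates each scoring 70 or more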
Target sequence (Q61009 whole entry, looked up): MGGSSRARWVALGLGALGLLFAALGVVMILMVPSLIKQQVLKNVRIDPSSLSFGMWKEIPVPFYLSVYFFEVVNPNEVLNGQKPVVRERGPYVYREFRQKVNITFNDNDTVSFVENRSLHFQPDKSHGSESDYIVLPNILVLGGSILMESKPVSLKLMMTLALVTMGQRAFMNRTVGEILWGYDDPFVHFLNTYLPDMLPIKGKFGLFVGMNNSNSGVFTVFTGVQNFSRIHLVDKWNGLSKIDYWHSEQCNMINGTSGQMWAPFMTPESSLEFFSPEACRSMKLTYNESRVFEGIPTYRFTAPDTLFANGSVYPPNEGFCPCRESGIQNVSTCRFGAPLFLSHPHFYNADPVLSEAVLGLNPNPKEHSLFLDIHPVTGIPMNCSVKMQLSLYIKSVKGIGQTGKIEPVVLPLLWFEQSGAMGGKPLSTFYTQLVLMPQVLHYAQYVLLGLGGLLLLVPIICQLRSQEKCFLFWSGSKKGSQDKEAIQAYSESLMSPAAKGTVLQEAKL
Of the large screens only hits and unclear results are named; the others gave an inactive call.

CN(Cc1ccc(Cl)cc1Cl)C(=O)Cc1ccc(S(=O)(=O)N2CCOCC2)s1	none (no result: Vif inh, SR-BI DiI-HDL act, SR-BI DiI inh)
Cc1ccc2nc(C(Cl)(Cl)Cl)nc(N/N=C/c3ccncc3)c2c1	none (no result: TAG inh)
c1ccc(CCNc2ccnc3cc4ccccc4cc23)cc1	TAG inh 103.7
O=c1c2ccccc2nnn1CSc1ncnc2ccccc12	none (no result: Vif inh)
CCN1CCCCC(NC(=O)Cc2ccccc2)C1=O (stereo unspecified)	none (no result: Vif inh, SR-BI DiI-HDL act, TAG inh, SR-BI DiI inh)
CCOC(=O)[C@@]12CCC3=C1N(CCC3)C(=O)[C@H](CC(=O)NCCC(C)C)C2	none (no result: Vif inh, SR-BI DiI-HDL act, TAG inh, SR-BI DiI inh)
O=C(C(=O)N1CCC(CNC(=O)C2COc3ccccc3O2)CC1)c1cc2ccccc2o1 (stereo unspecified)	none (no result: Vif inh, SR-BI DiI-HDL act, TAG inh, SR-BI DiI inh)
O=c1cc(-c2ccc(Cl)cc2)[nH][nH]1	Vif inh 57.4
CSc1n[nH]c(-c2cccs2)n1	none (no result: Vif inh, SR-BI DiI-HDL act, TAG inh, SR-BI DiI inh)
CC1CCN(CCCn2c(=S)[nH]c3c(sc4ccccc43)c2=O)CC1	none
CCOc1ccccc1/C=N/NC(=O)c1cccc(Cl)c1	SR-BI DiI inh 86
COc1cc(/C=C/C(=O)OCC(=O)c2c(N)n(C)c(=O)n(C)c2=O)ccc1OCC#N	SR-BI DiI inh 71.5
CN(C)c1ccc(/C=C2\SC(=O)N(CCc3nnc(N)s3)C2=O)cc1	Vif inh 96 (no result: SR-BI DiI-HDL act, SR-BI DiI inh)
COc1ccc(C2C(C#N)=C(N)Oc3cc(O)ccc32)cc1OC (stereo unspecified)	none
CCCCCCCCN1C(=O)[C@@H](CC(=O)NCc2cccc(C(F)(F)F)c2)C[C@@]2(C(=O)OC)C1=C[C@H](C1CCCC1)O[C@@H]2C	none (no result: Vif inh, SR-BI DiI-HDL act, TAG inh, SR-BI DiI inh)
COc1ccc(OC)c(CN2C(=O)CN(S(C)(=O)=O)CC2(C)c2nnnn2C2CCCC2)c1 (stereo unspecified)	none (no result: Vif inh, SR-BI DiI-HDL act, TAG inh, SR-BI DiI inh)
CN(C)S(=O)(=O)c1ccc(C(=O)OCc2nnc(-c3ccccc3)o2)cc1	none
O=[N+]([O-])c1ccc(OC[C@@H](O)CN2CCC(C(O)(c3ccccc3)c3ccccc3)CC2)c(Cl)c1	none (no result: Vif inh, SR-BI DiI-HDL act, TAG inh, SR-BI DiI inh)
Cc1ccc2nc(C(Cl)(Cl)Cl)nc(N/N=C/c3ccc([N+](=O)[O-])cc3)c2c1	SR-BI DiI inh 91
CC(C)(C)NC(=O)C(c1ccncc1)N(C(=O)Cn1nnc(-c2ccc(F)cc2)n1)c1ccccc1F (stereo unspecified)	Vif inh 60.5 (no result: TAG inh)
C(=N\Nc1nncc2ccccc12)/c1ccccc1	none
COC(=O)CSc1nnc(SCc2ccc(OC)cc2)s1	none (no result: TAG inh)
CCOC(=O)Oc1c(OC)cc(C(=O)O[C@@H]2C[C@@H]3CN4CCc5c([nH]c6cc(OC)ccc56)[C@H]4C[C@@H]3[C@H](C(=O)OC)[C@H]2OC)cc1OC	TAG inh 60
Cc1ccc(S(=O)(=O)N(C)[C@H]2C[C@H]3c4cc(-c5ccc6c(c5)OCO6)ccc4CCN3C[C@H]2[C@H](C)O)cc1	none (no result: Vif inh, SR-BI DiI-HDL act, TAG inh, SR-BI DiI inh)
COc1ccc(/C=C2\CCCCC2=O)cc1	none
Nc1ccn([C@@H]2O[C@H](C(=O)N3CCN(C(=O)N4CCCCC4)CC3)[C@@H](O)[C@H]2O)c(=O)n1	none (no result: Vif inh, SR-BI DiI-HDL act, TAG inh, SR-BI DiI inh)
C=C1CC(COc2cc(=O)oc3ccccc23)(c2ccccc2)OC1=O (stereo unspecified)	Vif inh 56.2
c1ccc(/N=C2\N=C(Nc3ccccn3)c3ccccc32)nc1	TAG inh 50.7 (no result: SR-BI DiI-HDL act, SR-BI DiI inh)
COCCNc1oc(/C=C/c2ccccc2)nc1C#N	Vif inh 55
O=C(/C=C/NNC(=O)c1ccc(Cl)cc1)c1ccccc1	SR-BI DiI inh 112
COc1ccc(S(=O)(=O)c2ccc(OC)cc2)cc1	none
CC(=O)C[C@@H](O)CC(=O)[C@@H]1OC(=O)[C@H](C)C/C=C\Cc2ccccc21	none
O=C(OC12CCCN(C1)/C(=C/c1ccc(Cl)cc1)C2)c1ccco1 (stereo unspecified)	none (no result: Vif inh, SR-BI DiI-HDL act, TAG inh, SR-BI DiI inh)
CCCCC(CC)C(=O)Nc1cc(=O)[nH]c2nc3ccccc3n12 (stereo unspecified)	SR-BI DiI-HDL act 410 (no result: TAG inh)
CCOc1ccc(Nc2nc3c(C)cccc3cc2C#N)cc1	Vif inh 82.2
COc1ccc(CN(C(=O)Cn2nnc(-c3ccc(C)o3)n2)C(C(=O)NCC2CCCO2)c2ccco2)cc1 (stereo unspecified)	Vif inh 71 (no result: TAG inh)
CCOc1cc(NC(=S)Nc2ccccc2)c(OCC)cc1NC(=O)c1ccc(OC)cc1	SR-BI DiI inh 88.8 (no result: TAG inh)
C/C(=N\NC(=O)c1c(Cl)c(C)nn1C)c1ccc(NC(=O)COc2ccc(Cl)cc2C)cc1	SR-BI DiI inh 72
CCN(CC(=O)Nc1c(F)cccc1F)C(=O)c1cccc(-n2cccc2)c1	Vif inh 74
Cc1ccc(-c2nn3c(C)nnc3s2)cc1NC(=O)c1ccc(-c2cccc(Cl)c2)o1	SR-BI DiI inh 72.9
C/C(=N\NC(=O)c1ccc(CN2CCOCC2)cc1)c1ccc([N+](=O)[O-])cc1	SR-BI DiI inh 71
CCc1cc(Br)ccc1NC(=S)NCCc1ccccc1	SR-BI DiI inh 76
O=C(CSc1ncccn1)NC(=O)Nc1ccc2c(c1)OCCO2	Vif inh 60.2
CCOc1ccc(/C=N/Nc2ccccn2)cc1OC	none
O=[N+]([O-])c1cccc(/C=C2\CCC(/C=N/Nc3ccc4ccccc4n3)=C2N2CCOCC2)c1	SR-BI DiI inh 88 (no result: TAG inh)
CCN(CC)S(=O)(=O)c1cccc(C(=O)Nc2cc(C)cc(C)c2)c1	SR-BI DiI inh 77
COc1ccc(NC(=O)/C=C/c2ccco2)cn1	none
CCOc1ccc(C(=O)NCc2cccs2)cc1	SMARCA2 activ 7.9
Cc1noc(C)c1NC(=O)Nc1cccc2c1O[C@H](CN(C)C(=O)Nc1ccc(C(F)(F)F)cc1)[C@@H](C)CN([C@H](C)CO)C2=O	SR-BI DiI inh 79.5
COC(=O)[C@]12C[C@H](CC(=O)N3CCSCC3)C(=O)N(Cc3ccc(Cl)cc3Cl)C1=C[C@H](C(C)C)O[C@@H]2C1CC1	none (no result: Vif inh, SR-BI DiI-HDL act, TAG inh, SR-BI DiI inh)
CC(CN1C(C)CCCC1C)OC(=O)c1cccc(F)c1 (stereo unspecified)	none (no result: TAG inh)
